# Reference: ChEMBL document CHEMBL1137584, “Constrained 7-fluorocarboxychromone-4-aminopiperidine based Melanin-concentrating hormone receptor 1 antagonists: the effects of chirality on substituted indan-1-ylamines” (Bioorg Med Chem Lett, 2007)
# Experiments:
# [1] = molecular target: Melanin-concentrating hormone receptor 1 (Homo sapiens, UniProt Q99705); test: Displacement of 125I-MCH from MCH-R1 expressed in IMR-32 cells; assay type: cell-based
# [2] = molecular target: Voltage-gated inwardly rectifying potassium channel KCNH2 (Homo sapiens, UniProt Q12809); test: Displacement of 3H-dofetilide from hERG-expressing HEK membrane homogenates
# Voltage-gated inwardly rectifying potassium channel KCNH2, sequence (Q12809 whole entry): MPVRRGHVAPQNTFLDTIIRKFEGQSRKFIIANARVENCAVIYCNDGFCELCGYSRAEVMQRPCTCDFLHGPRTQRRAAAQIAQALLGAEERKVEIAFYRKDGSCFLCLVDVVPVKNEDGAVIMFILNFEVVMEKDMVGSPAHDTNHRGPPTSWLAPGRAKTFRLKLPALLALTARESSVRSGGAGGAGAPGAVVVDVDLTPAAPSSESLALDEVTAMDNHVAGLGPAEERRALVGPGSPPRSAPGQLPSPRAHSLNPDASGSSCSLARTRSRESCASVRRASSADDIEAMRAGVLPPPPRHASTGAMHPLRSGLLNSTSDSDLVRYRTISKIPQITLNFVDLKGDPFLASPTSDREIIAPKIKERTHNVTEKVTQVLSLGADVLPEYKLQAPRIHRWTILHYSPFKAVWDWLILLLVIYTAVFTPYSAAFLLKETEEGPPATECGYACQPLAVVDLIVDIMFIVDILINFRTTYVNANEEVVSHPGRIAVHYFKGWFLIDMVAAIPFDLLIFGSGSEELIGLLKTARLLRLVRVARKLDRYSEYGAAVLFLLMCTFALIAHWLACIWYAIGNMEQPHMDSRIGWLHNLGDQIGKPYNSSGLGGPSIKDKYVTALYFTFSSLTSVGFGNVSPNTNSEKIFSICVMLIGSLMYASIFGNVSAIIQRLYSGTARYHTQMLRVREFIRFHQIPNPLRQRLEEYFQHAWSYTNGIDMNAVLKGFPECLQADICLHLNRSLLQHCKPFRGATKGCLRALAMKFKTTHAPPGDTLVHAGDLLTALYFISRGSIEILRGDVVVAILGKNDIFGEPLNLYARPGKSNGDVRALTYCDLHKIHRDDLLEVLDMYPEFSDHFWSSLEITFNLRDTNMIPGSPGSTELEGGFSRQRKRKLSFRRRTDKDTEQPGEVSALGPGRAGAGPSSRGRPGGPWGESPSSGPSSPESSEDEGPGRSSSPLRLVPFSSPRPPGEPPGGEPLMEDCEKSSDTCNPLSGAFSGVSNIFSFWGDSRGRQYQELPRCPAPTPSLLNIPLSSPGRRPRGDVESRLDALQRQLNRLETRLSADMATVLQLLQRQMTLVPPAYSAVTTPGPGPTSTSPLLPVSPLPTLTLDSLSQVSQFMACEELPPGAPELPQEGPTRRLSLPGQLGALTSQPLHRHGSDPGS
# [3] = molecular target: Melanin-concentrating hormone receptor (Homo sapiens, UniProt Q969V1+Q99705); test: Inhibition of MCH-mediated calcium release in IMR-32 cells; assay type: functional, cell-based
# Mus musculus [4] = test: (§1) Half-life in plasma of DIO mice after 10 mg/kg peroral dose; assay type: ADME, organism-based; parameters: dose 10 mg/kg, route oral; conditions: in vivo, po
# Summary of the method: (§2)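 Single oral dose, 10 mg/kg in 1% Tween 80/water, to DIO mice; plasma and brain sampled over time. Cmax = average of the three mice with highest concentrations ± SEM. Mean concentration data fitted multi-exponentially; AUC0-t by linear trapezoidal rule, extrapolated to infinity with Ct/β added.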
# Mus musculus [5] = test: Plasma AUC in DIO mice after 10 mg/kg peroral dose; assay type: ADME, organism-based; parameters: dose 10 mg/kg, route oral; conditions: in vivo, po; summary of the method: as §2
# Mus musculus [6] = test: Brain AUC in DIO mice after 10 mg/kg peroral dose; assay type: ADME, organism-based; parameters: dose 10 mg/kg, route oral; conditions: in vivo, po; summary of the method: as §2
# [7] = Brain Cmax in DIO mice after 10 mg/kg peroral dose; assay type: ADME, organism-based; parameters: dose 10 mg/kg, route oral; conditions: mouse, po; summary of the method: as §2
# Mus musculus [8] = test: Plasma Cmax in DIO mice after 10 mg/kg peroral dose; assay type: ADME, organism-based; parameters: dose 10 mg/kg, route oral; conditions: in vivo, po; summary of the method: as §2
# [9] = as §1; assay type: ADME, organism-based; parameters: dose 10 mg/kg, route oral; conditions: mouse, plasma, po; summary of the method: as §2
# Melanin-concentrating hormone receptor 1, sequence (Q99705 whole entry): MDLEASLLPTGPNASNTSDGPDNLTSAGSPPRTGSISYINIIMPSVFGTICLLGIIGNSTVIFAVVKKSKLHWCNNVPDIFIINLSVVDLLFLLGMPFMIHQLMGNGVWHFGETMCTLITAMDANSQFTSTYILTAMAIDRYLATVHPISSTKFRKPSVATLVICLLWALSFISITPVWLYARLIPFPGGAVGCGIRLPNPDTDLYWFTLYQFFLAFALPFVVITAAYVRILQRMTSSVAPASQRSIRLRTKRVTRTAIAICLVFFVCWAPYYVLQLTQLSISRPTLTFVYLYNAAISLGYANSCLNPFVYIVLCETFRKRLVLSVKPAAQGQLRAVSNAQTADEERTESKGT
IC50 [1] [nM],IC50 [3] [nM],T1/2 (Mus musculus [4]) [h],AUC (Mus musculus [5]) [ng·h/mL],AUC (Mus musculus [6]) [µg·h/g],Cmax [7] [ng/g],Cmax (Mus musculus [8]) [ng/mL],half-life [9] [h],Compound,IC50 [2] [nM]
11,173,,,,,,,O=C(NC1CCN(C2CCc3cc4oc(=O)[nH]c4cc32)CC1)c1cc(=O)c2ccc(F)cc2o1 (centres undefined),25000
21,95,,,,,,,O=C1COc2cc3c(cc2N1)C(N1CCC(NC(=O)c2cc(=O)c4ccc(F)cc4o2)CC1)CC3 (centres undefined),14600
76,2750,,,,,,,O=C(NC1CCN(C2CCc3c2ccc2c3OCO2)CC1)c1cc(=O)c2ccc(F)cc2o1 (centres undefined),5860
2570,> 10000,1.3,3760,0.043,17,1410,,"CC(=O)Nc1ccc2c(c1)C(N1CCC(NC(=O)c3cc(=O)c4ccc(F)cc4o3)CC1)CC2 (single isomer, unassigned; (+))",
4,26,,41600,0,,14600,2.3,"CC(=O)Nc1ccc2c(c1)C(N1CCC(NC(=O)c3cc(=O)c4ccc(F)cc4o3)CC1)CC2 (single isomer, unassigned; (-))",
3,56,,,,,,,CC(=O)Nc1ccc2c(c1)C(N1CCC(NC(=O)c3cc(=O)c4ccc(F)cc4o3)CC1)CC2 (stereo in doubt; 16),
